From PubChem
SIAE inh – human SIAE inhibitors, primary screen, biochemical, fluorescence polarization, FP-Rh probe, 1536-well HTS | hit rate 0.69% among 370,000 | SIAE FP-Rh probe binding | Sialate O-acetylesterase (Homo sapiens), Q9HAT2 | inhibition, % at 9.66 µM | AID 1053197, 2014;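 active means inhibition above a cutoff: mean of compounds within the control limits plus 3 SD of those, cut at about 17% in these data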;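 further: 0% = plate median of compound wells and 100% = probe without SIAE protein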
rCAG RNA binder – binders of r(CAG) RNA repeats, primary screen, biochemical, fluorescence; r(CAG) RNA repeat, TO-PRO-1 dye displacement fluorescence; inhibition, % at 3 µM; hit rate 1.3% among 370,000;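 active means inhibition above the plate cutoff, the mean of all test compounds on that plate plus 3 SD, cut at about 35% in these data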;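 further: 0% = DMSO alone and 100% = 100 µM mitoxantrone as full dye displacement; higher means more dye released from RNA so lower well fluorescence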
PRMT1 FP inh – PRMT1 methyltransferase inhibitors, primary screen, biochemical, fluorescence polarization | AID 652257, 2013 | recombinant PRMT1, activity-based probe fluorescence polarization | inhibition, % at 2.79 µM | hit rate 1.3% among 370,000 | Protein arginine N-methyltransferase 1 (Homo sapiens), Q99873;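 active means inhibition above about 21% made by adding two undisclosed values, limit read from the data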
TCR CD3 inh – inhibitors of human TCR-CD3 interaction, primary screen, biochemical, fluorescence, TAMRA-labeled TCR probe. T-cell receptor (TCR). inhibition, % at 9.4 µM. hit rate 0.37% among 360,000; in the data active means inhibition above about 19%;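 further: recombinant mutant TCR 2C K166C tagged with TAMRA read by polarization; 0% = receptor in buffer alone and 100% = receptor with positive control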
mABHD4 FP – ABHD4 inhibitors, primary screen, biochemical, fluorescence polarization, mouse; (Lyso)-N-acylphosphatidylethanolamine lipase (Mus musculus), Q8VD66; AID 720543, 2013; purified mABHD4, FP-Rh probe fluorescence polarization; hit rate 0.54% among 370,000; inhibition, % at 8.92 µM;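 active means inhibition exceeding the mean over every tested compound plus 3 SD, cut at about 30% in these data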;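 further: 0% = plate median of compound wells and 100% = S159A mutant with DMSO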
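Doses – 8.92 µM, single dose · Material – wild-type mouse ABHD4 protein · Replication – single well per compound (singlicate) · Measure – percent inhibition of probe binding, normalized to plate controls · Schedule – 45 min compound pre-incubation plus 60 min probe step, 25 °C · Detection – fluorescence polarization with parallel and perpendicular emission, 525/598 nm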
HTRA1 inhibitor – HTRA1 serine protease inhibitors, primary screen, biochemical, fluorescence polarization, HTS; recombinant HTRA1, FP-rhodamine activity-based probe; inhibition, % at 5.96 µM; AID 504803, 2011; hit rate 0.5% among 340,000; Q92743; in the data active means inhibition above about 36%;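 further: 0% = enzyme with DMSO and 100% = wells lacking enzyme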
Target sequence (Q92743 whole entry, looked up): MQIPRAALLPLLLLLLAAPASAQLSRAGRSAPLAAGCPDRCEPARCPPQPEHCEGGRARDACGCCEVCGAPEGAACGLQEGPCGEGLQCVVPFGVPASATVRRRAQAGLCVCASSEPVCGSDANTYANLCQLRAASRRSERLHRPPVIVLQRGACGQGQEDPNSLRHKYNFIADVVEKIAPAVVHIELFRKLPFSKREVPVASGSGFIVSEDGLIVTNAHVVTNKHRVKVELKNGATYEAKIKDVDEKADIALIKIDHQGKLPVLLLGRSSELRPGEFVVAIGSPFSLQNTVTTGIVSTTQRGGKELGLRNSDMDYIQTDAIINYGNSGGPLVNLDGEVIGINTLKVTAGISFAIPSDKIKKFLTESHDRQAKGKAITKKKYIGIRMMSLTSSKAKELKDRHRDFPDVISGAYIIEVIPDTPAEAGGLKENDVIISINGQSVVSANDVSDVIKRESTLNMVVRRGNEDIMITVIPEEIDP
SIAE inh conf – human SIAE inhibitors, retest, confirmation, biochemical, fluorescence polarization, FP-Rh probe, triplicate | shares compounds with SIAE inh | SIAE FP-Rh activity-based probe | inhibition, % at 9.66 µM | hit rate 13% among 2,300 | AID 1117263, 2014;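 active means mean inhibition of the replicates above the hit cutoff set in the primary screen, cut at about 17% in these data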;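 further: 0% = SIAE with DMSO and probe and 100% = probe without SIAE; inhibitors lower polarization as more probe stays unbound to SIAE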
* = called active by the depositor; nt = not tested or not shown. Hits are enriched below; roughly 3.5% of the tested compounds scored in any of these assays.

SMILES	SIAE inh	rCAG RNA binder	PRMT1 FP inh	TCR CD3 inh	mABHD4 FP	HTRA1 inhibitor	SIAE inh conf
COc1cccc(C(=O)C2CCCN(Cc3cn(CC(N)=O)c4ccccc34)C2)c1 (stereo not drawn)	19*	-5	-5	-3	-5	3	0
CC(=O)c1c(C)[nH]c(C(=O)Nc2cccc(C#N)c2)c1C	-10	2	-6	11	-8	1	nt
O=C(CNc1ccc2ccccc2c1)N/N=C/c1ccc(C(=O)O)cc1	0	22	18	-1	17	3	nt
COc1cc(NC(=O)[C@@H](Cc2ccccc2)NC(=O)[C@H]2O[C@@H](n3ccc(N)nc3=O)[C@H](O)[C@@H]2O)cc(OC)c1OC	45*	1	4	3	-1	nt	46*
CCc1ccc(/C=C2/SC(N3CCOCC3)=NC2=O)cc1	18*	-3	3	-4	-3	-2	4
Cc1cccc(OCC(=O)Nc2ccc(C(=O)Nc3ccccc3C(=O)O)cc2)c1	-43	25	-3	4	-15	-44	nt
O=C(NCCO)C1(C(=O)C2CC2)CC(c2ccccc2C(F)(F)F)=NO1 (stereo not drawn)	-3	3	0	nt	3	nt	nt
COc1cc(NC2=Nc3cccc4cccc2c34)cc(OC)c1OC	24*	0	-2	2	0	0	9
Cc1ccc(CN2CCC(N3CC(C)OC(C)C3)CC2)cc1 (stereo not drawn)	-1	-2	0	1	17	6	nt
Cc1ccc(Nc2nc(/N=C/NO)n[nH]2)cc1C	26*	0	-4	6	3	3	2
C[C@H](O)[C@@H]1CN2CCc3ccc(N4CCOCC4)cc3[C@@H]2C[C@@H]1N(C)C(=S)NCCc1ccccc1	3	3	4	nt	6	nt	nt
CC(Sc1nnc(NC2CCCCC2)s1)C(=O)Nc1ccc2c(c1)C(=O)c1ccccc1C2=O (stereo not drawn)	24*	5	0	-4	11	10	-25
CC(C)(C)N(Cc1cn(Cc2ccccc2)nn1)S(=O)(=O)c1ccc(N2CCCCC2)cc1Br	-4	5	-1	nt	-10	nt	nt
Fc1ccc(NC2CCC23CCC(c2ccccc2)CC3)cc1C(F)(F)F (stereo not drawn)	5	nt	1	nt	-16	nt	nt
CC1=C(C(=O)N(C(C)C)C(C)C)CC(CC(=O)NCc2cccs2)C(=O)N1CCCN1CCCC1=O (stereo not drawn)	21*	-1	5	-6	5	nt	0
COc1ccc(CNC(=O)c2cc(-c3ccccc3)c(N3CCOCC3)s2)cc1OC	7	4	-4	nt	-6	nt	nt
O=C(c1ccc(Cl)cc1)N1CCC2CC1c1cc(-c3ccccc3)ccc12 (stereo not drawn)	21*	6	1	3	-10	-21	-6
CC(=O)c1cccc(N(C(=O)c2ccco2)C(C(=O)NC2CCCCC2)c2ccc(C)o2)c1 (stereo not drawn)	19*	0	3	-2	-1	2	-8
NS(=O)(=O)c1ccc(-c2ccc(/C=N/Nc3ccc(C(=O)O)cc3)o2)cc1	-4	17	7	-8	18	-3	nt
C[C@H]1[C@H](N)CC[C@@]23CCCN2C(=O)CCC[C@@H]13	2	nt	1	nt	0	nt	nt
CC(/C=C(\NC(=O)c1ccccc1)C(=O)N=Nc1c(O)[nH]c2ccc(C)cc12)=C\c1ccccc1	21*	11	2	5	4	-22	9
COC(=O)CCCc1nc2ccccc2s1	63*	-4	-1	7	5	-5	0
CN(c1ccc(OCC(=O)OCC(=O)Nc2ccc([N+](=O)[O-])cc2)cc1)S(=O)(=O)c1cccs1	40*	8	4	2	5	-8	26*
Cc1ccc(NC(=S)NNS(=O)(=O)c2ccc3ccccc3c2)cc1Cl	18*	9	2	-9	-5	-7	4
CCOC(=O)[C@]12CCCC=C1N(Cc1ccc(OC)cc1)C(=O)[C@@H]2CC(=O)NCc1cccc(C(F)(F)F)c1	-4	2	1	nt	-6	nt	nt
SMILES	SIAE inh	rCAG RNA binder	PRMT1 FP inh	TCR CD3 inh	mABHD4 FP	HTRA1 inhibitor	SIAE inh conf
COc1ccc(-c2c(Cc3ccccc3)nc(NC(=O)c3ccccc3F)n2C)cc1	41*	6	-3	nt	-13	nt	3
CCCS(=O)(=O)NC(=O)C1(C)CCN(C(=O)CSc2ccccc2)C1 (stereo not drawn)	20*	1	3	-5	5	nt	0
CCCn1cnnc1CNC(=O)[C@@H](Cc1ccccc1)NC(=O)[C@H]1O[C@@H](n2ccc(=O)[nH]c2=O)[C@H](O)[C@@H]1O	30*	1	-2	5	6	nt	35*
Cc1ccccc1NC(=O)c1cccc2c1-c1ccccc1C2=O	-1	2	1	nt	4	nt	nt
COc1ccc(CSc2nnc(SCc3ccccc3)s2)cc1	-4	0	-1	nt	-11	nt	nt
O=C(CSc1nnc(SCc2cccc3ccccc23)s1)N/N=C/c1c[nH]c2ccccc12	30*	17	-2	8	-8	-28	0
C[C@H](CCCCC1(C)OCCO1)CCC(=O)N(c1ccccc1)c1ccccc1	1	1	2	nt	-7	nt	nt
C=CCn1c(SCC(=O)Nc2ccc(CCCC)cc2)nnc1-c1ccc(Cl)cc1	0	2	6	nt	0	nt	nt
COC(=O)[C@H](Cc1ccccc1)NC(=O)[C@H]1C[C@@]2(N3CCCC3)c3ccccc3N(C(=O)OC(C)(C)C)[C@H]2N1C(=O)OC(C)(C)C	10	2	3	nt	-1	nt	nt
Nc1ncnc2c1ncn2[C@@H]1O[C@H](C(=O)N2CCC[C@@H]2C(=O)OCc2ccccc2)[C@@H](O)[C@H]1O	28*	0	0	11	-6	nt	19*
COc1ccc(C)cc1NC(=O)CSc1nnc(-c2n[nH]c3c2CCC3)n1N	1	2	4	nt	-3	nt	nt
COc1ccc([N+](=O)[O-])cc1NC(=O)CSc1ccc2ccccc2c1	-3	14	2	5	-28	-37	nt
Cc1ccc(CNC(=O)[C@@H](Cc2ccccc2)NC(=O)[C@H]2O[C@@H](n3ccc(N)nc3=O)[C@H](O)[C@@H]2O)o1	18*	5	0	-2	-1	nt	14
Cc1cccc(OCC(=O)O/N=C(\N)c2ccccn2)c1C	31*	0	0	0	-8	-8	-7
COCCNc1nc(NCCOc2ccccc2)c2sc(-c3ccccc3)cc2n1	22*	5	-1	-1	22	nt	21*
CN(C(=O)c1ccc(OC2CCN(C(=O)c3cccnc3)CC2)cc1)C1CCCCC1	24*	-8	-6	7	-3	3	4
CC1CC(C)CN(C(=O)c2nn(C)c3c2CSc2ccccc2-3)C1 (stereo not drawn)	5	1	2	6	2	-7	nt
